Data published in ChEMBL document CHEMBL1151834, “Bioactive alkaloids from endophytic Aspergillus fumigatus” (J Nat Prod, 2009).
Counter-ions that a name gives are not always drawn. Activity calls are given as the source filed them. The calls are words filed in the database; no cut-off is given here.

Columns and labels:
Assay type in all cases: functional, cell-based
K562 = experiment: Cytotoxicity against human K562 cells after 48 hrs by MTT assay; details: K562, 48 h
Method in brief: (§1)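 Exponential-phase cells plated, allowed 24 h to establish, then exposed to compound dilutions for 48 h. MTT added (0.1 mg/well) for 4 h, supernatant removed, formazan dissolved in DMSO, absorbance read at 570 nm. IC50 taken as concentration giving 50% growth inhibition; mean ± SD of three experiments run in triplicate.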

KB = experiment: Cytotoxicity against human KB cells after 48 hrs by MTT assay; method in brief: as §1
MCF7 = experiment: Cytotoxicity against human MCF7 cells after 48 hrs by MTT assay; method in brief: as §1
PC-12 = experiment: Induction of neurite outgrowth in rat PC12 cells at 10 uM after 2 days by phase-contrast microscope
Method in brief: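 PC12 cells kept in DMEM with 10% heat-inactivated fetal calf serum, 5% horse serum, penicillin 50 units/mL and streptomycin 50 µg/mL at 37 °C, 5% CO2. Seeded at 1 × 10^4 cells/mL, cultured one day, then medium replaced with fresh medium containing compound. Cultured 2 days; neurite outgrowth observed by phase-contrast microscopy against untreated control.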

Row | SMILES | IC50 (K562) [µM] | Activity (KB) | Activity (MCF7) | Activity (PC-12)
1 | COc1ccc2c(C[C@@H]3NC(=O)[C@@H]4CCCN4C3=O)c(CC=C(C)C)[nH]c2c1 [TRYPROSTATIN A] | 41 | inactive | inactive | inactive
2 | COc1ccc2c3c4n(c2c1)[C@H](C=C(C)C)OOC(C)(C)C[C@@H]4N1C(=O)[C@@H]2CCCN2C(=O)[C@]1(O)[C@H]3O [VERRUCULOGEN] | 41 | inactive | inactive | inactive
3 | COc1ccc2c(c1)NC(=O)[C@@]21C[C@H]2C(=O)N3CCC[C@H]3C(=O)N2[C@H]1C=C(C)C |  | inactive | inactive | inactive
4 | CC(C)=CCc1[nH]c2ccccc2c1C[C@@H]1NC(=O)[C@@H]2CCCN2C1=O [TRYPROSTATIN B] | 41 | inactive | inactive | inactive
5 | C/C=C\[C@H](O)[C@H](O)C1=C(C)C(=O)[C@]2(O1)C(=O)N[C@@](OC)(C(=O)c1ccccc1)[C@@H]2O |  | inactive | inactive | 
6 | CC(C)=C[C@H]1c2[nH]c3ccccc3c2C[C@H]2C(=O)N3CCC[C@H]3C(=O)N21 |  | inactive | inactive | inactive
7 | COc1cccc2c1C(=O)c1c(O)c3c(c(O)c1C2=O)C[C@@](O)(C(=O)CO)C[C@@H]3O[C@H]1C[C@H](N)[C@H](O)[C@H](C)O1 [DOXORUBICIN HYDROCHLORIDE] | 1.2 |  |  | 
8 | CS[C@]1(CO)C(=O)N2[C@H]3C(=CC=CC3O)C[C@@]2(SC)C(=O)N1C (stereo partly specified) [DIMETHYLGLIOTOXIN] | 41 | inactive | inactive | inactive
9 | C=CC(C)(C)c1[nH]c2cccc3c2c1C[C@@H]1[C@@H]3[C@@H](O)[C@@H](C)CN1C | 41 | inactive | inactive | inactive
10 | COc1ccc2c(c1)NC(=O)[C@@]21C=C2C(=O)N3CCC[C@H]3C(=O)N2[C@H]1C=C(C)C |  | inactive | inactive | inactive
11 | CC/C=C\[C@H](O)[C@H](O)C1=C(C)C(=O)[C@]2(O1)C(=O)N[C@@](OC)(C(=O)c1ccccc1)[C@@H]2O |  | inactive | inactive | Active
12 | COc1ccc2c3c([nH]c2c1)[C@H](C=C(C)C)N1C(=O)[C@@H]2CCCN2C(=O)[C@@H]1C3 [FUMITREMORGIN] | 41 | inactive | inactive | inactive
13 | C=CC(C)(C)c1[nH]c2cccc3c2c1C[C@@H]1[C@@H]3C[C@@H](C)CN1C | 3.1 | inactive | inactive | inactive
14 | C[C@@H]1N[C@@H]2N(C1=O)c1ccccc1[C@@]21C[C@@H](n2cnc3ccccc3c2=O)C(=O)O1 |  | inactive | inactive | inactive
